Measurements as given in PubChem BioAssay.
The source made the active and inactive calls.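 Rule for the calls, unless noted: active = Her2 level under about 52% in both replicate screens, with viability over 70% of control (limit read from the data); inconclusive = Her2 under the limit in one screen only, or viability under 70%; inactive = Her2 level above the set limit.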

How the values were obtained:
[1] = reducers of endogenous Her2 protein level, primary screen, SKBR3 breast tumor cells, AlphaScreen, ATP viability (AID 461); details: 18-24 h, measured here: SKBR3 viability, ATP luminescence, at 10 µM;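 for Her2 level: lower value means less Her2 protein in the cells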;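 for viability: percent of carrier control wells set as 100% viability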
[2] = molecular target: Receptor tyrosine-protein kinase erbB-2 (Homo sapiens) (UniProt P04626); assay: as above; details: 18-24 h, at 10 µM, stronger effect = lower value
[3] = SK-BR-3 cell growth inhibitors, pilot screen, 24 h, human (AID 572;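 active = viability at or below 10% of carrier control in both of two separate runs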;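 note: compound exposure lasted between 18 and 24 h rather than exactly 24 h; 100% = carrier-treated control wells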); details: SK-BR-3 viability, CellTiter-Glo luminescence, at 10 µM, stronger effect = lower value
[4] = HUVEC growth inhibition – cell-based, human, primary screen (AID 575;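 active = viability at or below 30% in both replicate assays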;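 note: 100% = median of untreated cell wells with 0.1% DMSO on each plate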); details: HUVEC proliferation, CellTiter-Glo luminescence, 72 h; at 10 µM; stronger effect = lower value
How it was run: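 System: primary human umbilical vein endothelial cells; Quantity: 1250 endothelial cells in each well; Buffer or medium: supplemented EBM, 2% fetal bovine serum; Doses: one dose, 10 µM final, 0.1% DMSO; Incubation: 72 h compound incubation; Technique: ATP-based CellTiter-Glo luminescent read; Evaluation: percent of median DMSO-control luminescence; Controls: vehicle and MePR control wells.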

[5] = growth inhibitors of H69AR lung tumor, primary screen, human, duplicate replicates (AID 580;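 active = viability at or under a set limit in both replicates, limit being median viability minus 3 SD, cut at about 48% in these data, passing the limit was not always enough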;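 note: 100% = mean luminescence of untreated wells and 0% = no signal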); details: H69AR lung tumor cells viability, ATP luminescence, 72 h; at 10 µM; stronger effect = lower value
[6] = reversal of MRP1-mediated doxorubicin resistance, pilot screen, H69AR cells, doxorubicin co-treatment (AID 601;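 active = viability loss from added drug above about 55%, and viability with drug at most 40%, in both replicates, limit read from the data, passing the limit was not always enough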); details: CellTiter-Glo, 72 h, at 10 µM; for differential viability (reversal): stronger effect = higher value
[7] = 384-well plate pilot, post-Golgi transport modulator project, inhibition of yeast transport mutant growth (AID 636; in the data active = inhibition above about 31%); details: absorbance 615 nm, about 18 h, stronger effect = higher value
[8] = growth suppression of yeast trafficking mutant, preliminary HTS, modulators of trafficking downstream of Golgi apparatus project, 1536-format plate, OD 615 nm (AID 637; in the data active = inhibition above about 30%); details: yeast transport mutant growth, absorbance 615 nm, 18 h; stronger effect = higher value
[9] = H69AR cells + 2 uM doxorubicin, measured here: viability with 2 uM doxorubicin, stronger effect = lower value
[10] = H69AR cells, compound alone cytotoxicity

Receptor tyrosine-protein kinase erbB-2 (Homo sapiens), sequence (P04626 whole entry, looked up): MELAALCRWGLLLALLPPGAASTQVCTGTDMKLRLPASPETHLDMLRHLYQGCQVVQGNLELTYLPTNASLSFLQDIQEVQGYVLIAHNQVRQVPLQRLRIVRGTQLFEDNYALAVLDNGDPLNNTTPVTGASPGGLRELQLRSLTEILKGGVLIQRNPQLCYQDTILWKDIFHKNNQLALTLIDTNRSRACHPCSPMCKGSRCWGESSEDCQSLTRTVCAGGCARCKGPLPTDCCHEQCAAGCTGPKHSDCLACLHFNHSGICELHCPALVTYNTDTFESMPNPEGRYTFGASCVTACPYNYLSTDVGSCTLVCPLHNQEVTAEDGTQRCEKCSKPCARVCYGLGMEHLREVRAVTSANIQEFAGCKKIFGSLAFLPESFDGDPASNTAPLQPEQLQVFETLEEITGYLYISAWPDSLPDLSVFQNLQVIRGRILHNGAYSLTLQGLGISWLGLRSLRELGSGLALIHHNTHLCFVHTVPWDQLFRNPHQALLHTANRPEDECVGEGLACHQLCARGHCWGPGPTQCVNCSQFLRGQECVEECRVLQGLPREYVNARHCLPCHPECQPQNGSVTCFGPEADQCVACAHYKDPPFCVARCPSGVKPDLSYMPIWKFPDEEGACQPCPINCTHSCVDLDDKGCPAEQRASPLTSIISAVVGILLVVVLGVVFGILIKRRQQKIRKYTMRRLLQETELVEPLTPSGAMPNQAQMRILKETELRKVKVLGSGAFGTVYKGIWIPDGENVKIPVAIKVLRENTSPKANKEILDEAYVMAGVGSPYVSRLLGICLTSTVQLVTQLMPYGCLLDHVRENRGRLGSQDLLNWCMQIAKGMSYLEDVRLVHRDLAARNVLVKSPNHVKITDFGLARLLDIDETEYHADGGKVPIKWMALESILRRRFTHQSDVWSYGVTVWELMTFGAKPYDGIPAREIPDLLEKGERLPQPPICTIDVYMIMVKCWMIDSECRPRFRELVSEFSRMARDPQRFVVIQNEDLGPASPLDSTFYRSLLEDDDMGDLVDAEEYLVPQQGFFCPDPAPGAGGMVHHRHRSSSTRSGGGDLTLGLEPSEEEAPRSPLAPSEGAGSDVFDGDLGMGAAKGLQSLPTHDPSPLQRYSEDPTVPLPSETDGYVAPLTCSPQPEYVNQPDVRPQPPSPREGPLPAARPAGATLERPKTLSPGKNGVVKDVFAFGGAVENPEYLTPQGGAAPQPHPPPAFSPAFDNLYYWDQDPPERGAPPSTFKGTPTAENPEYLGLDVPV

SMILES | viability [1] [%] | Her2 level [2] | viability [3] | viability [4] | viability [5] | differential viability (reversal) ([6]; H69AR cells + 2 uM doxorubicin) | viability [6, 9] [%] | viability [6, 10] [%] | inhibition [7] | inhibition [8]
Cc1cccc(N2C(=O)CC(N3CCN(Cc4ccc(Cl)cc4)CC3)C2=O)c1 (stereo not given) | 104 | 100% (inactive) | 104% (inactive) | 94.7% (inactive) | 99.2% (inactive) | 12.2% (inactive) | 86.9 | 99.2 | -3.87% (inactive) | 0.82% (inactive)
CCOC(=O)Cc1csc(NC(=O)CN(C)S(=O)(=O)c2ccc3c(c2)CCC(=O)N3)n1 | 108 | 109% (inactive) | 108% (inactive) | 97.5% (inactive) | 100% (inactive) | 6.38% (inactive) | 93.7 | 100 | -4% (inactive) | 0.82% (inactive)
COc1cccc(C(=O)Nc2ccc(C)cc2)c1 | 99 | 102% (inactive) | 99% (inactive) | 84.6% (inactive) | 92.3% (inactive) | 3.96% (inactive) | 88.3 | 92.3 | -3.47% (inactive) | -7.46% (inactive)
CCC(OC(=O)c1cccs1)C(=O)NCc1ccco1 (stereo not given) | 103 | 93% (inactive) | 103% (inactive) | 98.6% (inactive) | 91.4% (inactive) | 9.38% (inactive) | 82 | 91.4 | -2.86% (inactive) | 1.97% (inactive)
COc1cc(OC)c(C(=O)Nc2ccc(N(C)C)cc2)cc1OC | 111 | 84.5% (inactive) | 111% (inactive) | 103% (inactive) | 89% (inactive) | -4.37% (inactive) | 93.4 | 89 | -1.84% (inactive) | -1.9% (inactive)
COc1ccc(N2CCN(C(=O)COc3ccc4ccccc4c3)CC2)cc1 | 77.5 | 86.5% (inactive) | 77.5% (inactive) | 84.8% (inactive) | 108% (inactive) | 17.1% (inactive) | 90.8 | 108 | -6.35% (inactive) | 3.11% (inactive)
CC(=O)Nc1ccc(S(=O)(=O)N2CCN=C2C)cc1 | 92.5 | 95% (inactive) | 92.5% (inactive) | 109% (inactive) | 99.4% (inactive) | 2.62% (inactive) | 96.8 | 99.4 | -6.27% (inactive) | -5.08% (inactive)
C/C(=C\c1cc(C(=O)O)c(C)o1)CO | 102 | 126% (inactive) | 102% (inactive) | 108% (inactive) | 89.1% (inactive) | -8.12% (inactive) | 97.2 | 89.1 | -5.13% (inactive) | -0.33% (inactive)
CCCCOC(=O)n1c(SCC(=O)N(CC)CC)nc2ccccc21 | 86 | 97.5% (inactive) | 86% (inactive) | 81.8% (inactive) | 91.4% (inactive) | 1.75% (inactive) | 89.6 | 91.4 | -1.82% (inactive) | -4.29% (inactive)
CC(C)CCNC(=O)NC(=O)COc1ccccc1C#N | 92.5 | 109% (inactive) | 92.5% (inactive) | 112% (inactive) | 97.1% (inactive) | 7.26% (inactive) | 89.8 | 97.1 | -3.78% (inactive) | -5.4% (inactive)
c1ccc(-n2ncc3c(N4CCCCC4)ncnc32)cc1 | 105 | 90.5% (inactive) | 105% (inactive) | 59.4% (inactive) | 70% (inactive) | 4.94% (inactive) | 65.1 | 70 | -3.6% (inactive) | -4.17% (inactive)
CCCCc1ccc(NC(=O)c2c(C)noc2C)cc1 | 105 | 94.5% (inactive) | 105% (inactive) | 96% (inactive) | 89.4% (inactive) | 0.065% (inactive) | 89.3 | 89.4 | -3.68% (inactive) | 4.43% (inactive)
O=S(=O)(NCCSc1ccccc1)c1cccs1 | 95 | 86% (inactive) | 95% (inactive) | 102% (inactive) | 86.4% (inactive) | 11.9% (inactive) | 74.6 | 86.4 | -6.49% (inactive) | -5.5% (inactive)
O=C(CCSc1ccccc1)N1CCN(C(=O)c2ccco2)CC1 | 99 | 99.5% (inactive) | 99% (inactive) | 93.1% (inactive) | 95.1% (inactive) | 11% (inactive) | 84.1 | 95.1 | -0.79% (inactive) | -0.32% (inactive)
CCC(C)(C)n1nnnc1C(c1ccc(OC)c(OC)c1)N1CCN(c2ccc(F)cc2)CC1 (stereo not given) | 80 | 93.5% (inactive) | 80% (inactive) | 89.2% (inactive) | 85.8% (inactive) | 31.3% (inactive) | 54.5 | 85.8 | -1.95% (inactive) | 2% (inactive)
CC1=C/C(=C/N(C)c2ccccc2)C(=O)S1 | 109 | 94% (inactive) | 109% (inactive) | 79.7% (inactive) | 89.3% (inactive) | 4.12% (inactive) | 85.2 | 89.3 | 0.41% (inactive) | -3.49% (inactive)
